# Screening results deposited in PubChem BioAssay by The Scripps Research Institute Molecular Screening Center.
# Jurkat tox 60K: cytotoxicity toward Jurkat T cells, primary screen, cytotoxicity control, cell-based, Jurkat E6.1, 60K MLSMR library; Jurkat E6.1 viability, ATP luminescence, 48 h; inhibition, % at 4 µM; 56,000 compounds, 1.2% hits; AID 463, 2006;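 active = inhibition above the mean inhibition of all tested compounds plus 3 SD, cut at about 28% in these data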
# HEK293 NFkB inh: inhibitors of PMA/ionomycin-induced NF-kB reporter, primary screen, antigen receptor NF-kB inhibitor project, cell-based, HEK-293 luciferase reporter, luminescence | 62,000 compounds, 0.21% hits | HEK-293 NF-kB luciferase reporter | inhibition, % at 3 µM;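 active = inhibition above the mean of all tested compounds plus 3 SD, cut at about 40% in these data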
#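 Material: HEK-293 cells with stable firefly luciferase reporter driven by four HIV NF-kB elements / Also added: PMA plus ionomycin mix as NF-kB-activating stimulus / Compound dosing: 3 µM once, 0.30% DMSO / Times: 1 h pretreatment, 16 h stimulation, 37 °C / Signal: luminescence / Evaluation: per-plate % inhibition versus controls / Benchmarks: DMSO and 10 µM reference inhibitor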
# 5HT1E antag: 5-HT1E receptor antagonists, primary screen, cell-based, HTS. 5-hydroxytryptamine receptor 1E (Homo sapiens), P28566. inhibition, % at 6 µM. CHO 5-HT1E Ga15 NFAT-bla reporter, FRET, antagonist. 65,000 compounds, 0.99% hits;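 active = inhibition above a set limit, the mean inhibition across every tested compound plus 3 SD, cut at about 29% in these data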;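 also: signal is the 460 over 535 nm emission ratio of beta-lactamase substrate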
# 5HT1E ag: 5-HT1E receptor agonists, primary screen, cell-based, HTS. CHO 5-HT1E Ga15 NFAT-bla reporter, FRET; 0% DMSO wells, 100% control agonist wells. activation, % at 6 µM. 5-hydroxytryptamine receptor 1E (Homo sapiens), P28566. AID 574, 2007. 65,000 compounds, 0.69% hits;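 active = activation above a set limit, the screen-wide mean activation plus 3 SD, cut at about 8.5% in these data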
# 5HT1a ag: human 5-HT1a receptor agonists, primary screen, cell-based, CHO, Ga15 NFAT-bla reporter; AID 567, 2006; 65,000 compounds, 0.56% hits; CHO 5-HT1a Ga15 NFAT-bla reporter, FRET ratio; 0% basal, 100% maximal reference agonist; activation, % at 10 µM; 5-hydroxytryptamine receptor 1A (Homo sapiens), P08908;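 active = activation above the screen-wide mean activation plus 3 SD, cut at about 19% in these data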
# Target sequence (P08908 whole entry, looked up): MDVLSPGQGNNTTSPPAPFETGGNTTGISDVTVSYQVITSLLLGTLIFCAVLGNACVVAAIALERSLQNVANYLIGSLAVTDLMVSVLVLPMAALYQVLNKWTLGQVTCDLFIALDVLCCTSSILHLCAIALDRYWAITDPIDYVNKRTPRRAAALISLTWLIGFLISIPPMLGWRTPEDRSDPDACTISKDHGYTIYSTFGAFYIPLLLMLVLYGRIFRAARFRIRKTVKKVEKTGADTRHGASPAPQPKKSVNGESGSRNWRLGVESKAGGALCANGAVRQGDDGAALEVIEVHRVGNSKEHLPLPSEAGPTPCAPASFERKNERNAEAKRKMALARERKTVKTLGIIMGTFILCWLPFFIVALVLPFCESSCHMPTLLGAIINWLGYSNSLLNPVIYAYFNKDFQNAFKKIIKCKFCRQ
# 5-HT1A blocker: human 5-HT1a receptor antagonists, primary screen, cell-based, CHO, Ga15 NFAT-bla reporter | 5-hydroxytryptamine receptor 1A (Homo sapiens), P08908 | CHO 5-HT1a Ga15 NFAT-bla reporter, antagonist mode | inhibition, % at 10 µM | 62,000 compounds, 0.68% hits | AID 612, 2007;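 active = inhibition above the mean of all tested compounds plus 3 SD, cut at about 43% in these data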;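 also: receptor stimulated by 5-CT agonist at 100 nM near EC80; beta-lactamase reporter measured by ratiometric fluorescence of a cleavable substrate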
# Hits are given with their value; . = inactive; / = no result given. Sampled rows, rich in hits. Any-hit rate of the full collection: about 3.3%.
SMILES,Jurkat tox 60K,HEK293 NFkB inh,5HT1E antag,5HT1E ag,5HT1a ag,5-HT1A blocker
C/C=C/COC(=O)c1[nH]c2c(c1C)C(=O)CC(c1ccco1)C2 (configuration not stated),99,.,78,.,.,64
Cc1ccc(C(=O)C2COC(=O)C2)cc1 (configuration not stated),/,.,.,.,.,.
O=C1CSC(=Nc2cc(Cl)ccc2Cl)N1,.,.,.,.,.,.
CSCCC(NC(=O)c1ccccc1)C(=O)NCc1ccco1 (configuration not stated),.,.,.,.,.,.
COC(=O)C1CCN(C(=O)C(C)Oc2ccc(Cl)cc2Cl)CC1 (configuration not stated),/,.,.,.,90,.
C=CCn1c(SC2CCOC2=O)nc2scc(C3CC3)c2c1=O (configuration not stated),.,.,.,.,.,.
CCN(CC)C(=O)CSc1ccccc1N,.,.,.,.,20,.
COc1ccc2c(c1)nc(N)n2Cc1ccccc1,/,/,.,.,.,/
COc1ccc(OC)c(C2CC(=O)c3c([nH]c(C(=O)OCC4CCCO4)c3C)C2)c1 (configuration not stated),.,.,.,.,.,.
O=C(NCCc1ccc(Cl)cc1)c1ncn[nH]1,.,.,.,10,.,.
CCN(CC)C(=O)CSc1nnc2sc3ccccc3n12,.,.,.,.,.,.
Cc1cc(NC(=O)COC(=O)C(Nc2ccc(C(F)(F)F)cc2Cl)C(C)C)no1 (configuration not stated),.,.,.,.,.,.
CCc1c(C)nc(SCC(=O)N2CCc3ccccc32)[nH]c1=O,.,.,.,.,.,.
O=C(c1cccs1)N(Cc1ccco1)Cc1cc2ccccc2[nH]c1=O,.,.,.,.,51,.
CCCOCCOC(=O)c1[nH]c2c(c1C)C(=O)CC(c1cc(OC)ccc1OC)C2 (configuration not stated),.,.,81.4,.,.,76.5
COc1cccc(N2CCN(C3CC(=O)N(c4ccc(Cl)c(Cl)c4)C3=O)CC2)c1 (configuration not stated),.,.,.,.,.,.
CC(C)c1cc(C(=O)Nc2sc3c(c2C#N)CCC3)no1,69,.,.,.,.,.
COc1cc(C2Nc3ccc4ncccc4c3C3=C2C(=O)CCC3)ccc1O (configuration not stated),81,.,.,.,.,.
COC(=O)C1=C(N)Oc2cc(N(C)C)ccc2C1c1ccccc1OC (configuration not stated),74.9,.,.,.,.,.
O=C(NCc1ccccc1)C1CCCN(C(=O)Nc2ccccc2)C1 (configuration not stated),.,.,.,.,.,.
N#CCCN(C(=O)CN1C(=O)NC2(CCCC2)C1=O)c1ccccc1F,/,.,.,.,82,.
CC(C)C1O/C(=N/C(=O)Nc2ccc(Cl)c(Cl)c2)NC1=O (configuration not stated),.,.,.,.,.,.
CCCc1nc(N)c(C#N)c(N)c1C#N,.,.,29,.,.,.
CCOC(=O)c1cc(-c2ccc(F)cc2)n(CC(=O)Nc2nccs2)c1C,.,.,.,.,.,.
CCc1nc(N)c(C#N)c(-c2ccncc2)c1C,.,.,.,.,.,.
SMILES,Jurkat tox 60K,HEK293 NFkB inh,5HT1E antag,5HT1E ag,5HT1a ag,5-HT1A blocker
CN(C)CCCN1c2ccccc2Sc2ccc(Cl)cc21,/,/,.,8.7,.,/
COc1ccc(-c2nc(-c3ccc(NC(=O)c4ccncc4)cc3)no2)cc1OC,.,.,29,.,.,43
COc1cc2c(cc1OC)-c1cc(NC3CC3)nc(=O)n1CC2,.,.,.,.,.,.
Cc1cc(N2C(=O)C3C4C=CC(C4)C3C2=O)ccc1Br (configuration not stated),.,.,.,.,.,.
O=C(NC1CC1)c1cc2c(s1)-c1ccccc1OC2,37.6,.,.,.,.,.
Cc1cccc(-c2cc3nc4c(c(N5CCC6(CC5)OCCO6)n3n2)CCCC4)c1,.,.,.,.,.,.
CCOC(=O)C1CCCN(C(=O)C(C)Oc2ccc(Cl)cc2Cl)C1 (configuration not stated),/,.,.,.,.,.
CCOC(=O)N1CCC(NC(=O)c2cccc3c2C(=O)N(c2ccc(OC)cc2)C3)CC1,.,.,.,.,.,.
Cc1ccc(-n2nc3c(c2NC(=O)c2ccc(S(=O)(=O)N4CCOCC4)cc2)CSC3)c(C)c1,.,.,.,.,.,.
CCn1c(N2CCN(CC(=O)c3ccc(OC)cc3)CC2)nc2ccccc21,.,.,.,18,.,.
O=S(=O)(NCCOCC(F)(F)C(F)F)c1ccc2oc3ccccc3c2c1,.,.,.,.,.,.
CCOc1ccc(-c2cc(C(=O)O)c3ccccc3n2)c(OCC)c1,37,42,.,.,.,.
CCn1c(N2CCN(CC(=O)Nc3cccc(C)c3C)CC2)nc2ccccc21,.,.,.,.,.,.
COCCOC(=O)c1[nH]c2c(c1C)C(=O)CC(c1cc(OC)ccc1OC)C2 (configuration not stated),65.3,.,.,.,.,.
N=c1c(C(=O)NCc2ccc(F)cc2)cc2c(=O)n3ccccc3nc2n1CC1CCCO1 (configuration not stated),.,.,.,9.1,30.4,.
O=C(CN1C(=O)C2CC=CCC2C1=O)Nc1nc2ccccc2[nH]1 (configuration not stated),.,.,.,.,.,.
Cc1onc(-c2ccccc2)c1C(=O)Nc1cc(C(F)(F)F)ccc1N1CCOCC1,87,.,41,.,.,.
CCCS(=O)(=O)N1CCCC(C(=O)NCCN2CCC(Cc3ccccc3)CC2)C1 (configuration not stated),.,.,.,.,.,46
O=C1CCCC(O)=C1C=Nc1ccc(O)cc1,.,.,.,.,.,43
N#Cc1ccccc1NCc1ccccc1,.,.,.,.,.,.
O=C(NCc1cccc(F)c1)c1noc2c1CCCC2,60,.,.,.,.,.
On1onc2c3cc(-c4ccccc4)nc3ccc21,98,.,33,.,.,50
Cc1cc(N2CCN(C/C=C/c3ccccc3)CC2)n2ncnc2n1,36.6,.,.,.,.,.
